Screens from PubChem BioAssay.
A selection: hits, their analogues and other compounds. The true share with any hit is near 2.2%.
PfGluPho inh: PfG6PD (Plasmodium falciparum) enzyme inhibition; PfGluPho enzyme, NADPH resazurin-diaphorase fluorescence; inhibition, % at 20 µM; hit rate 0.78% among 350,000;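 active = inhibition reaching at least a set limit at 20 µM in the primary screen, cut at about 59% in these data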;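 also: 0% = DMSO wells with substrate and 100% = DMSO wells lacking glucose-6-phosphate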
ABHD5 PLIN5 PPI: ABHD5-PLIN5 protein interaction inhibition | Q00G26+Q8WTS1 | Split G. princeps luciferase complementation, luminescence, 4 h | inhibition, % at 4 µM | hit rate 0.78% among 360,000 | AID 602281;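 active = inhibition above the mean inhibition across every tested compound plus 3 SD, cut at about 22% in these data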;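 also: 0% = DMSO only wells and the 100% control is not disclosed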
Exocytosis inh: lytic granule exocytosis inhibition | inhibition, % at 10 µM | TALL-104 LAMP-1 surface exposure, flow cytometry; cells stimulated with thapsigargin and PMA | hit rate 0.66% among 360,000;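 active = inhibition above about 55%, limit read from the data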
HKDC1 inhibitor: HKDC1 (human) hexokinase inhibition | Q2TB90 | recombinant HKDC1, G6PDH/diaphorase resazurin coupled fluorescence | inhibition, % at 20 µM | hit rate 0.16% among 340,000;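 active = inhibition above about 35% when tested at 20 µM, limit read from the data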;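 also: plate controls were DMSO wells with enzyme for no effect and DMSO wells lacking enzyme for full effect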
Target sequence (Q2TB90 whole entry, looked up): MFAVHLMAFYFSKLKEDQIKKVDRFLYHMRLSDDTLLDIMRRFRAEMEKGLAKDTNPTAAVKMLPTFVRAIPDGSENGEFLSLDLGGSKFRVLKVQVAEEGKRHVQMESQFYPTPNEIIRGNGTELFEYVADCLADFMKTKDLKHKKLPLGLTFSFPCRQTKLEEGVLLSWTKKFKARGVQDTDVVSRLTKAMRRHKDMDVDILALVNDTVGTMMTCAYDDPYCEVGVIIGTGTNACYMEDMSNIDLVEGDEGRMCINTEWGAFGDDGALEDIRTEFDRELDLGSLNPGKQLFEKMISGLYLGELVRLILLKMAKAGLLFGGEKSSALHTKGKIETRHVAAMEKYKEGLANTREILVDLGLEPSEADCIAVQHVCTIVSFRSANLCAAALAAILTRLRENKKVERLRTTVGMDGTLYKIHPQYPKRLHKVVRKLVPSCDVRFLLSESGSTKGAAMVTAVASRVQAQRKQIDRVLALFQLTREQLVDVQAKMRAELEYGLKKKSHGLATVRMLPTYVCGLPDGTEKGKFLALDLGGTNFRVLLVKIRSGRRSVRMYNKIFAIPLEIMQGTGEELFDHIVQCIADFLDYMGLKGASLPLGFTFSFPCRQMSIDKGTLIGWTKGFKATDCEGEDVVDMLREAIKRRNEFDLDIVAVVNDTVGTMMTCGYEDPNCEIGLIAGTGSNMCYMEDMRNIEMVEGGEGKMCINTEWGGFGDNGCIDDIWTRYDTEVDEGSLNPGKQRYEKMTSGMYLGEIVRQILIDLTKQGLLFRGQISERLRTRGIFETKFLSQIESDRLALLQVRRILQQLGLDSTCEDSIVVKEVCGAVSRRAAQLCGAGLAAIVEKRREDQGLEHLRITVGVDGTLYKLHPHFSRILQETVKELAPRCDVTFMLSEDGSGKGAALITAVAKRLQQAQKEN
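Assay system: recombinant HKDC1 hexokinase; detection: coupled resazurin fluorescence, excitation 525 nm, emission 613 nm; benchmarks: DMSO-plus-enzyme-mix negative control, buffer-substituted positive control; compound dosing: single 20 µM dose; schedule: 90 min at room temperature in dark; also added: glucose plus 1 mM ATP as hexokinase substrates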
ABHD5 PLIN5 conf: ABHD5-PLIN5 interaction inhibition, confirmed. shares compounds with ABHD5 PLIN5 PPI. inhibition, % at 4 µM. biochemical ABHD5-PLIN5 interaction, luminescence. hit rate 67% among 2,200; in the data active = inhibition above about 23%;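 also: 0% = DMSO vehicle wells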
HNF4 split-luc: counter-screen for ABHD5-PLIN5 inhibitors: HNF4 split-luciferase. shares compounds with ABHD5 PLIN5 PPI. HNF4 dimerization, luminescence, biochemical. inhibition, % at 4 µM. hit rate 77% among 2,200;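 active = mean inhibition across replicate wells exceeding the computed hit threshold, cut at about 13% in these data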;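 also: light from luciferase halves that rejoin when HNF4 fusion proteins dimerize; 0% = DMSO only wells and the 100% control is not given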
Granule exo CP1: lytic granule exocytosis inhibition; shares compounds with Exocytosis inh; TALL-104 cells, LAMP-1 externalization, flow cytometry; stimulated with PMA plus thapsigargin; inhibition, % at 10 µM; hit rate 11% among 1,500; in the data active = inhibition above about 60%;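 also: 0% = stimulated vehicle wells and 100% = unstimulated wells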
* hit, by the source's call; . = no result shown.

SMILES | PfGluPho inh | ABHD5 PLIN5 PPI | Exocytosis inh | HKDC1 inhibitor | ABHD5 PLIN5 conf | HNF4 split-luc | Granule exo CP1
NC(=O)C1CCN(CC(=O)Nc2ccccc2Sc2ccccc2)CC1 | 6.4 | 7.5 | 0.3 | 9.4 | . | . | .
COc1cccc(NC(=O)COc2cccc(-n3cnnn3)c2)c1 | -5.5 | 2.5 | -0.9 | -8.2 | . | . | .
O=C(NCc1cccnc1)/C(=C\c1ccc(-c2ccc(Br)cc2)o1)S(=O)(=O)c1ccccc1 | 13.0 | 73.3* | 83.0* | 9.9 | 92.8* | 82.7* | 53.8
C=CCNC1=C(Cl)C(=O)c2ccccc2C1=O | -142.5 | -9.1 | 4.8 | 7.5 | . | . | .
CC1(C)CC(=O)C(C(C2=C(O)CC(C)(C)CC2=O)c2ccc(O)c([N+](=O)[O-])c2)=C(O)C1 | -15.8 | 23.5* | 3.5 | -6.9 | 72.8* | 56.8* | .
Cc1ccc(/C=C2\CCC(C3CCCC3)C2=O)cc1 (stereo not given) | 3.1 | 3.8 | -2.4 | -6.7 | . | . | .
CC(=O)N1CCc2c(sc(NC(=O)CS(=O)(=O)c3ccc(F)cc3)c2C#N)C1 | -8.6 | 8.0 | 4.2 | -1.4 | . | . | .
CC1CC(C)(C)Nc2ccc(OC(=O)c3ccco3)cc21 (stereo not given) | 32.2 | 28.1* | 82.2* | 1.9 | 70.9* | 61.1* | -11.3
Cc1ccc(-c2csc3ncn(-n4c(C)ccc4C)c(=O)c23)o1 | 30.8 | 27.0* | 55.6* | 4.9 | 6.3 | 32.8* | -13.6
Cc1oc(=O)c(NC(=O)c2cccc(Cl)c2)cc1C(=O)c1ccccc1 | 14.2 | 34.3* | 96.9* | 3.9 | 18.3 | 100.2* | -3.4
CN1CCN(CCCNC(=O)c2ccc(/C=C3\Sc4ccccc4N(Cc4ccccc4F)C3=O)cc2)CC1 | -28.5 | 32.7* | 65.7* | -3.8 | 5.2 | -6.2 | 6.6
COc1ccccc1/C=N/NC(=O)COCC(=O)N/N=C/c1ccccc1OC | 38.7 | 5.8 | -3.3 | 7.5 | . | . | .
CCOC(=O)Cc1cc(=O)c2cc(C)ccc2[nH]1 | -0.4 | -0.4 | -1.7 | -0.8 | . | . | .
O=[N+]([O-])c1cccc(-c2csc(N/N=C/c3cccc(O)c3)n2)c1 | 33.4 | -8.4 | 11.2 | -2.1 | . | . | .
CCC1CCCCN1CCCNC(=O)c1ccc2c(c1)N(Cc1ccc(F)cc1)C(=O)c1ccccc1S2=O (stereo not given) | -0.3 | 25.4* | 61.1* | -4.5 | 1.6 | 7.5 | -14.5
O=C(CN1C(=O)/C(=C\c2cccc(Br)c2)Oc2ccccc21)NCCCN1CCOCC1 | 10.9 | 29.2* | 64.0* | 0.3 | 17.0 | 4.7 | 95.5*
c1cc2c(cc1C1CCCCC1)c1c3n2CCCNC3CCC1 (stereo not given) | -8.2 | 26.7* | 76.7* | 4.0 | 13.2 | 0.4 | 6.9
N#Cc1c(Nc2ccccc2Cl)s[nH]c1=O | 56.1 | 25.3* | 78.5* | 5.4 | 44.0* | 103.3* | 94.6*
Cc1cc(S(=O)(=O)c2ccc(Cl)cc2)nc(S(=O)(=O)c2ccc(Cl)cc2)c1C#N | 52.2 | 79.2* | 48.9 | . | 95.1* | 105.0* | .
CCSc1nnnn1-c1ccccc1 | -30.8 | -4.2 | -7.5 | -11.0 | . | . | .
CN(C)CCC(=O)C(Cc1ccccc1)c1ccccc1 (stereo not given) | 41.8 | 29.0* | 96.8* | 10.9 | 59.8* | 92.8* | 18.4
CN(C)CCN(C(=O)CCS(=O)(=O)c1ccccc1)c1nc2c(F)cccc2s1 | 4.7 | 0.2 | 3.0 | -5.2 | . | . | .
O=C(CCN1CCc2ccccc2C(c2ccccc2)C1)c1ccc2c(c1)OCCO2 (stereo not given) | 5.2 | 25.5* | 95.8* | 2.0 | 22.7* | 86.2* | 81.0*
COC(=O)c1cccc(NC(=O)COc2cccc([N+](=O)[O-])c2)c1 | 1.3 | -4.5 | -3.3 | -7.1 | . | . | .
COc1cc(OC)c(OC)cc1CN(C)CC1CCCN(CCc2ccccc2F)C1 (stereo not given) | -2.5 | -4.0 | 46.1 | -4.8 | . | . | .
SMILES | PfGluPho inh | ABHD5 PLIN5 PPI | Exocytosis inh | HKDC1 inhibitor | ABHD5 PLIN5 conf | HNF4 split-luc | Granule exo CP1
Fc1cccc(Cc2c(-c3ccco3)nc3ccc(Cl)cn23)c1 | . | 74.9* | 57.6* | . | 20.6 | 52.5* | -10.6
COCCCNCCCOc1ccc(Cl)cc1Br | -9.2 | 9.8 | 0.6 | -3.1 | . | . | .
CCC(=O)c1ccc(OCc2cn(CC(=O)c3ccc(O)cc3)nn2)cc1 | -9.6 | 13.7 | -0.3 | 21.9 | . | . | .
COc1ccc(-c2nnn(CC(=O)N(CC3CCCO3)C(C(=O)NC(C)(C)C)c3ccco3)n2)cc1OC (stereo not given) | 12.1 | -6.3 | -7.2 | -14.6 | . | . | .
CSc1ccc2c(c1)C(N1CCN(C)CC1)Cc1ccc(F)cc1S2 (stereo not given) | 5.6 | 26.4* | 69.4* | 4.5 | 17.9 | 3.4 | 39.1
COc1ccc(-n2nnnc2S(=O)(=O)CC(=O)N2CCCCC2)cc1 | 8.5 | 53.6* | 60.4* | 3.1 | 75.4* | 83.1* | 8.0
O=C(COC(=O)c1nc(Cl)ccc1Cl)NCc1ccc(Cl)cc1 | 1.1 | -2.1 | -1.3 | -5.0 | . | . | .
COc1ccc(OC)c(NC(=O)CCCCCn2nnc3ccccc3c2=O)c1 | 0.3 | 3.4 | -12.5 | 3.2 | . | . | .
Cc1ccc2nc(C)cc(SCC(=O)N/N=C/c3ccco3)c2c1 | 6.9 | -2.0 | -5.0 | 1.9 | . | . | .
O=C1NC(=Nc2ccccc2)S/C1=C\C=C\c1ccco1 | 28.4 | 25.1* | -1.9 | 16.8 | 35.8* | 54.8* | .
CCc1nc2c(OCC3CCCCC3)cccn2c1N(C)C(=O)c1ccc(C)cc1 | . | 6.7 | -7.3 | . | . | . | .
CCOC(=O)c1nnc(-c2ccc(C)cc2)nc1Oc1ccc(Cl)cc1Cl | 6.9 | -0.1 | 4.1 | 10.9 | . | . | .
Cn1cc(CN(CCCN2CCOCC2)C(=S)Nc2cccc(Cl)c2)c2ccccc21 | 8.7 | 25.4* | 49.6 | -1.9 | 11.3 | -0.8 | .
CCOC(=O)C1CCCN(C(=O)c2[nH]c3ccc(OC)cc3c2C)C1 (stereo not given) | -19.5 | -3.0 | -3.5 | 0.7 | . | . | .
CCCCC[C@@H](C)N1C[C@@H](COCc2ccccc2)Oc2cc(N3CC[C@@H](N(C)C)C3)ccc2S1(=O)=O | . | 28.1* | 58.1* | . | 2.1 | -5.2 | 68.1*
CC(C)(C)S(=O)N1Cc2cc(C(=O)N[C@@H]3CCN(Cc4ccccc4)C3)nc(-c3cccc(-c4cc5ccccc5o4)c3)c2[C@@H]1CCO (stereo not given in full) | . | 25.9* | 63.2* | . | 11.7 | 0.3 | 19.3
CCOc1cc(CNCCO)cc(Br)c1OCc1ccc(Cl)cc1 | 11.7 | 25.3* | 63.3* | -0.3 | 16.1 | 8.3 | -6.2
CN(Cc1ccccn1)C(=O)c1cc(COc2ccc(F)cc2Cl)on1 | -6.8 | 6.5 | 17.8 | . | . | . | .
